Source: ChEMBL document CHEMBL3627671, “Novel derivatives of nitro-substituted salicylic acids: Synthesis, antimicrobial activity and cytotoxicity” (Bioorg Med Chem, 2015)

Tests used:
Type in all cases: functional
[1] = tested on: Pichia kudriavzevii; assay: Antifungal activity against Candida krusei E28 after 24 hrs by microdilution broth method; settings: E28, 24 h
Summary of the method: (§1)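 CLSI M27-A3 broth microdilution in RPMI 1640 with glutamine, buffered to pH 7.0 with MOPS; DMSO diluent. Yeast inoculum 5 × 10^3 ± 0.2 CFU/mL. Moulds grown on Sabouraud agar 3–10 days before spore harvest, final inoculum 0.5-5 × 10^4 CFU/mL, checked in a Bürker chamber. Incubated dark, humid, 35 °C, read at 24 and 48 h visually and at 540 nm. MIC taken as ≥80% (yeasts) or ≥50% (filamentous) growth reduction versus control.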

[2] = tested on: Candida tropicalis; assay: Antifungal activity against Candida tropicalis 156 after 48 hrs by microdilution broth method; settings: Candida tropicalis, 156, 48 h; summary of the method: as §1
[3] = tested on: Mycobacterium tuberculosis; assay: Antimycobacterial activity against Mycobacterium tuberculosis H37Rv 331/88 after 14 days; settings: H37Rv 331/88, 336 h
[4] = tested on: Mycobacterium tuberculosis; assay: Antimycobacterial activity against Mycobacterium tuberculosis H37Rv 331/88 after 21 days; settings: H37Rv 331/88, 504 h
[5] = tested on: Staphylococcus epidermidis; assay: Antibacterial activity against Staphylococcus epidermidis H 6966/08 after 24 hrs by microdilution broth method; settings: H 6966/08, 24 h
Summary of the method: (§2)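 Mueller-Hinton broth microdilution (modified M07-A07), pH 7.4 (±0.2). Compounds dissolved in DMSO, tested at final 500 to 0.49 µmol/L. Inoculum in sterile water matched to 0.5 McFarland. Incubated in the dark, humid atmosphere, 35 °C, read at 24 and 48 h visually and at 540 nm. MIC taken as ≥95% growth reduction (IC95) versus control.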

[6] = tested on: Klebsiella pneumoniae; assay: Antibacterial activity against Klebsiella pneumoniae D 11750/08 after 48 hrs by microdilution broth method; settings: D 11750/08, 48 h; summary of the method: as §2
[7] = tested on: Trichophyton mentagrophytes; assay: Antifungal activity against Trichophyton mentagrophytes 445 after 48 hrs by microdilution broth method; settings: Trichophyton mentagrophytes, 445, 48 h
[8] = tested on: Klebsiella pneumoniae; assay: Antibacterial activity against ESBL-positive Klebsiella pneumoniae J 14368/08 after 48 hrs by microdilution broth method; settings: J 14368/08, 48 h; summary of the method: as §2
[9] = tested on: Staphylococcus aureus; assay: Antibacterial activity against methicillin-resistant Staphylococcus aureus H 5996/08 after 24 hrs by microdilution broth method; settings: H 5996/08, 24 h
[10] = tested on: Lichtheimia corymbifera; assay: Antifungal activity against Absidia corymbifera 272 after 24 hrs by microdilution broth method; settings: Lichtheimia corymbifera, 272, 24 h; summary of the method: as §1
[11] = tested on: Escherichia coli; assay: Antibacterial activity against Escherichia coli CCM4517 after 48 hrs by microdilution broth method; settings: CCM4517, 48 h; summary of the method: as §2
[12] = tested on: Trichophyton mentagrophytes; assay: Antifungal activity against Trichophyton mentagrophytes 445 after 24 hrs by microdilution broth method; settings: Trichophyton mentagrophytes, 445, 24 h
[13] = tested on: Mycobacterium kansasii; assay: Antimycobacterial activity against Mycobacterium kansasii 6509/96 after 14 days; settings: 6509/96, 336 h
Summary of the method: (§3)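 Šula's semisynthetic medium micromethod at 37 °C, read after 7, 14 and 21 days. The 1.0 McFarland suspension was diluted 10^-4. MIC determined. 6509/96 is a clinical isolate.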

[14] = tested on: Escherichia coli; assay: Antibacterial activity against Escherichia coli CCM4517 after 24 hrs by microdilution broth method; settings: CCM4517, 24 h; summary of the method: as §2
[15] = tested on: Trichosporon asahii; assay: Antifungal activity against Trichosporon asahii 1188 after 48 hrs by microdilution broth method; settings: Trichosporon asahii, 1188, 48 h; summary of the method: as §1
[16] = tested on: Candida tropicalis; assay: Antifungal activity against Candida tropicalis 156 after 24 hrs by microdilution broth method; settings: Candida tropicalis, 156, 24 h; summary of the method: as §1
[17] = tested on: Aspergillus fumigatus; assay: Antifungal activity against Aspergillus fumigatus 231 after 48 hrs by microdilution broth method; settings: Aspergillus fumigatus, 231, 48 h; summary of the method: as §1
[18] = tested on: Pseudomonas aeruginosa; assay: Antibacterial activity against Pseudomonas aeruginosa CCM 1961 after 24 hrs by microdilution broth method; settings: CCM 1961, 24 h; summary of the method: as §2
[19] = tested on: Nakaseomyces glabratus; assay: Antifungal activity against Candida glabrata 20/I after 24 hrs by microdilution broth method; summary of the method: as §1
[20] = tested on: Staphylococcus aureus; assay: Antibacterial activity against methicillin-resistant Staphylococcus aureus H 5996/08 after 48 hrs by microdilution broth method; settings: H 5996/08, 48 h
[21] = tested on: Enterococcus sp.; assay: Antibacterial activity against Enterococcus sp. J 14365/08 after 24 hrs by microdilution broth method; settings: J 14365/08, 24 h; summary of the method: as §2
[22] = tested on: Aspergillus fumigatus; assay: Antifungal activity against Aspergillus fumigatus 231 after 24 hrs by microdilution broth method; settings: Aspergillus fumigatus, 231, 24 h; summary of the method: as §1
[23] = tested on: Staphylococcus aureus; assay: Antibacterial activity against Staphylococcus aureus CCM 4516/08 after 48 hrs by microdilution broth method; settings: CCM 4516/08, 48 h
[24] = tested on: Pseudomonas aeruginosa; assay: Antibacterial activity against Pseudomonas aeruginosa CCM 1961 after 48 hrs by microdilution broth method; settings: CCM 1961, 48 h; summary of the method: as §2
[25] = tested on: Mycobacterium kansasii; assay: Antimycobacterial activity against Mycobacterium kansasii 235/80 after 21 days; settings: 235/80, 504 h; summary of the method: as §3
[26] = tested on: Enterococcus sp.; assay: Antibacterial activity against Enterococcus sp. J 14365/08 after 48 hrs by microdilution broth method; settings: J 14365/08, 48 h; summary of the method: as §2
[27] = tested on: Mycobacterium avium; assay: Antimycobacterial activity against Mycobacterium avium 330/80 after 14 days; settings: 330/80, 336 h
[28] = tested on: Staphylococcus aureus; assay: Antibacterial activity against Staphylococcus aureus CCM 4516/08 after 24 hrs by microdilution broth method; settings: CCM 4516/08, 24 h
[29] = tested on: Trichosporon asahii; assay: Antifungal activity against Trichosporon asahii 1188 after 24 hrs by microdilution broth method; settings: Trichosporon asahii, 1188, 24 h; summary of the method: as §1
[30] = tested on: Pichia kudriavzevii; assay: Antifungal activity against Candida krusei E28 after 48 hrs by microdilution broth method; settings: E28, 48 h; summary of the method: as §1
[31] = tested on: Nakaseomyces glabratus; assay: Antifungal activity against Candida glabrata 20/I after 48 hrs by microdilution broth method; summary of the method: as §1
[32] = tested on: Mycobacterium avium; assay: Antimycobacterial activity against Mycobacterium avium 330/80 after 21 days; settings: 330/80, 504 h
[33] = tested on: Mycobacterium kansasii; assay: Antimycobacterial activity against Mycobacterium kansasii 6509/96 after 7 days; settings: 6509/96, 168 h; summary of the method: as §3
[34] = tested on: Lichtheimia corymbifera; assay: Antifungal activity against Absidia corymbifera 272 after 48 hrs by microdilution broth method; settings: Lichtheimia corymbifera, 272, 48 h; summary of the method: as §1
[35] = tested on: Klebsiella pneumoniae; assay: Antibacterial activity against ESBL-positive Klebsiella pneumoniae J 14368/08 after 24 hrs by microdilution broth method; settings: J 14368/08, 24 h; summary of the method: as §2
[36] = tested on: Klebsiella pneumoniae; assay: Antibacterial activity against Klebsiella pneumoniae D 11750/08 after 24 hrs by microdilution broth method; settings: D 11750/08, 24 h; summary of the method: as §2
[37] = tested on: Mycobacterium kansasii; assay: Antimycobacterial activity against Mycobacterium kansasii 235/80 after 14 days; settings: 235/80, 336 h; summary of the method: as §3
[38] = tested on: Staphylococcus epidermidis; assay: Antibacterial activity against Staphylococcus epidermidis H 6966/08 after 48 hrs by microdilution broth method; settings: H 6966/08, 48 h; summary of the method: as §2
[39] = tested on: Candida albicans; assay: Antifungal activity against Candida albicans ATCC 44859 after 48 hrs by microdilution broth method; settings: ATCC 44859, 48 h; summary of the method: as §1
[40] = tested on: Mycobacterium kansasii; assay: Antimycobacterial activity against Mycobacterium kansasii 6509/96 after 21 days; settings: 6509/96, 504 h; summary of the method: as §3
[41] = tested on: Mycobacterium kansasii; assay: Antimycobacterial activity against Mycobacterium kansasii 235/80 after 7 days; settings: 235/80, 168 h; summary of the method: as §3
[42] = tested on: Candida albicans; assay: Antifungal activity against Candida albicans ATCC 44859 after 24 hrs by microdilution broth method; settings: ATCC 44859, 24 h; summary of the method: as §1

Measured: MIC

O=C(Nc1cccc(Br)c1)c1cc([N+](=O)[O-])ccc1O
500 µM: [1] | [10] | [15] | [17] | [21] | [22] | [29] | [34]
31.2 µM: [5] | [9] | [28]
125 µM: [27]
250 µM: [7] | [12] | [32] | [38]
62.5 µM: [13] | [20] | [23] | [25] | [37] | [40]
32 µM: [33] | [41]
16 µM: [3] | [4]
> 500 µM: all other assays above

O=C(Nc1cccc(Cl)c1)c1ccc([N+](=O)[O-])cc1O
62.5 µM: [1] | [7] | [10] | [12] | [22] | [29] | [32]
16 µM: [4] | [13] | [25] | [33] | [37] | [40]
250 µM: [34]
500 µM: [21]
15.6 µM: [20] | [23] | [38]
7.81 µM: [5] | [9] | [28]
32 µM: [27]
125 µM: [15] | [17] | [30]
8 µM: [3] | [41]
> 500 µM: all other assays above
